Laboratory results from ChEMBL document CHEMBL4513216, “Probing the Open Global Health Chemical Diversity Library for Multistage-Active Starting Points for Next-Generation Antimalarials” (ACS Infect Dis, 2020).

test: Toxicity liver stage against HepG2, at 10uM; format: cell-based; design: test concentration 10 uM, cell line HepG2-A16-CD81EGFP; settings: human, HepG2-A16-CD81EGFP cells; read-out: INHIBITION
Procedure, shortened: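 Uninfected HepG2-A16-CD81EGFP cells, 3 × 10^3 per well, 1536-well, plated on prespotted compound at 10 μM final, parasite-free screening media added to match infected plates; puromycin 10 μM positive, DMSO 0.5% negative; run in parallel with 48 h PbLuc assay at 37 °C, 5% CO2; viability by CellTiter-Glo luminescence, normalized to controls.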

| Compound | cytotoxicity at 10 µM [%] |
| --- | --- |
| CCOc1ccc(CN2CCc3nc4ccsc4c(=O)n3CC2)cc1 | -6.74 |
| O=C(COC1CCOC1)N(CC(F)F)c1cccc(Cl)c1 (stereo unspecified) | 3.44 |
| CC(CN1CCCC1=O)NC(=O)Nc1ccccc1Cn1cccn1 (stereo unspecified) | -1.33 |
| Cc1n[nH]c(C)c1NC(=O)CN1CCc2c(nc(C(C)C)n2C)C1 | -5.68 |
| COCc1noc(-c2ccc(N(C)Cc3c(C)n[nH]c3C)nc2)n1 | 0.897 |
| Cc1csc(N2CCN(Cc3nnsc3Cl)CC2C)n1 (stereo unspecified) | -59.9 |
| COc1ccc(C(C)=O)c(OCC(=O)NC(C)c2ccc(F)cc2)c1 (stereo unspecified) | 2.68 |
| Cc1nc(C2CCCN(C(=O)c3cnn(C4CCCCC4)c3)C2)no1 (stereo unspecified) | -6.37 |
| CCOc1ccc(C(=O)Nc2c(C)nc3cccc(C)n3c2=O)cc1 | 8.99 |
| CC(C)C(=O)N1CCC(C)(c2cc(O)[nH]n2)CC1 | -14.5 |
| COc1cccc(-c2noc3c2CN(c2ncnc4c2CCC4)CC3)c1 | 51 |
| CC(=O)Nc1nc(C(=O)NCCOc2ccc(C)cc2)cs1 | 5.35 |
| CC(=O)N[C@@H]1CN(C(=O)c2cc3sccc3[nH]2)C[C@H]1c1ccc(C)o1 | 8.98 |
| Cn1cc(CNc2ccc(CCN3CCC(C(N)=O)CC3)cc2)cn1 | -6.21 |
| CC(C)n1cc(C(=O)NCC(CO)Cc2cccs2)cn1 (stereo unspecified) | 7.64 |
| COc1cccc(CNc2nc(O)cc(C3CC(=O)N(C)C3)n2)c1 (stereo unspecified) | -2.24 |
| OCCCNc1cccc(COC2CCCCC2)c1 | -0.23 |
| CC(C)NC(=O)c1cc(Br)cc(S(=O)(=O)N2CCOCC2)c1F | 6.17 |
| Cc1noc(C)c1CN1C[C@@H]2COC[C@H](C(=O)N3CCCO3)[C@@H]2C1 | -66.6 |
| CC(=O)N[C@@H]1CN(Cc2nnc(-c3ccccc3)o2)C[C@H]1C(C)C | -0.598 |
| Cn1cc(CN2CC[C@H]3C[C@H](c4nc(C5CC5)cs4)O[C@@H]3C2)cn1 | -6.78 |
| COc1ccc(Cl)cc1-c1cc(NC(=O)C2CNC(=O)N2)[nH]n1 (stereo unspecified) | -1.12 |
| Cc1nn(CC(C)C)c(N(C)C)c1CNCCC(=O)NC(C)C | 7.45 |

| Compound | cytotoxicity at 10 µM [%] |
| --- | --- |
| CCC(c1ccc(F)cc1)N1CCn2c(CO)nnc2C1 (stereo unspecified) | -9.15 |
| CCOc1cccc(COC(=O)c2cc(C)on2)n1 | -5.08 |
| O=C(O)Cc1cnc(-c2c(Cl)cccc2Cl)s1 | 2.84 |
| COCC(=O)N1CCCN(c2ncnc3c2CCNCC3)CC1 | 8.93 |
| O=C(NCc1cccnc1)NCC(O)c1ccccc1C(F)(F)F (stereo unspecified) | 1.5 |
| CS(=O)(=O)N1CCC(Nc2ccc(C#N)c(C(F)(F)F)c2)CC1 | 6.85 |
| CCc1nnsc1C(=O)NC(CC(C)C)C(=O)OC (stereo unspecified) | 11.4 |
| CC(C)(C(=O)NCC1CC1)c1ccccc1F | -5.47 |
| CCC1(C(=O)O)CCCN(C(=O)c2ccc(O)c(Cl)c2)C1 (stereo unspecified) | -8.87 |
| CN1CCN(C2CCN(Cc3ccc(Cl)s3)CC2)C1=O | 11.2 |
| Cc1cc(C)c(OCC(=O)NS(=O)(=O)c2cccnc2)c(C)c1 | -1.35 |
| NC(=O)c1ccnc(N2CCCC(CO)(Cc3ccc(F)cc3)C2)c1 (stereo unspecified) | 14.1 |
| CCCN1CCc2[nH]cnc2C12CCN(C(=O)Cn1ccnc1C)CC2 | 13.7 |
| Cc1nc(C2CCCN(C(=O)COCc3ccccc3)C2)no1 (stereo unspecified) | -2 |
| Cc1noc(C2CCCN(Cn3cc(Cl)cn3)C2)n1 (stereo unspecified) | 2.42 |
| Cc1cccc(CN2C[C@@H]3COC[C@]3(COc3cccnc3)C2)n1 | 11.4 |
| O=C(Nc1cnc2n1CCCC2)C1CCNCC1 | 4.25 |
| Cc1cc(CN(C)Cc2ccccc2N2CCCCC2)n[nH]1 | -2.98 |
| COc1cc(C)nc(N2CCN(C(=O)CCc3ccsc3)CC2)n1 | 10 |
| Cc1ccccc1-c1cc(C(=O)NCCN2CCCS2(=O)=O)[nH]n1 | -12.9 |
| c1cnn(CC2CCCCN2Cc2nc(-c3ccsc3)no2)c1 (stereo unspecified) | -12.2 |
| CCOCCCNC(=O)NC(C)c1ccc(-n2cncn2)cc1 (stereo unspecified) | 3.31 |
| COCCCNC(=O)CN(C)C(=O)c1ccc(-n2cccc2)cc1O | -13.5 |

| Compound | cytotoxicity at 10 µM [%] |
| --- | --- |
| CC(C)n1nc2c(cc1=O)CN(CC(=O)N(C)c1nccs1)CC2 | -9.94 |
| Cc1ccn(-c2ccc(NCc3cccnc3N3CCCCC3)nn2)n1 | 3.09 |
| O=C(c1ccccc1C1CCNC1)N1CCC(N2CCC(O)CC2)CC1 (stereo unspecified) | -8.3 |
| CN(CC(O)C(F)(F)F)C(=O)Nc1cccc(N2CCCC2)c1 (stereo unspecified) | 5.48 |
| COCC(NC(=O)c1ccco1)c1cccc(C(F)(F)F)c1 (stereo unspecified) | -3.96 |
| CN1CCC(c2cccc(-c3ccc(C(=O)O)cc3)n2)CC1 | -0.358 |
| CNc1nc(CNC(=O)Nc2cccc(COCCOC(C)C)c2)cs1 | 8.77 |
| CC(C)CN1CCC(NC(=O)c2ccc(Cl)cc2Cl)CC1 | -8.33 |
| COc1ccc(C2CCCN2C(=O)NCCNc2ccccn2)cc1 (stereo unspecified) | 6.64 |
| Cc1nc(CNC(=O)C(C)(C)c2ccc(F)cc2)no1 | 6.08 |
| CCC1CN(CC(=O)N2CCC2)CCN1CCOC (stereo unspecified) | -9.78 |
| Cc1cccc(-c2nc(C)nn2CC(=O)N(C)C2CC2)c1 | -19.8 |
| CC(=O)N1CCC2(C1)c1ccccc1S(=O)(=O)N2C (stereo unspecified) | 6.57 |
| Cc1nnc(NC(=O)NCc2ccc(N3CCOCC3)nc2)s1 | -6.21 |
| CCN(CCNC(=O)C1CCCN(C(C)=O)C1)c1ccccc1C (stereo unspecified) | 4.87 |
| COCCOCC(C)NC(=O)COc1nn(C)c2nc(C)cc(C)c12 (stereo unspecified) | -3.85 |
| Nc1cc2c(nn1)CCN(C(=O)c1csc(-c3cccs3)n1)C2 | -1.32 |
| CCCN1CCCC2(CCN(c3nc(C)nc4ccsc34)C2)C1=O (stereo unspecified) | 17.4 |
| Fc1ccc(-c2nc(CN3CCn4c(nnc4C4CC4)C3)co2)cc1 | -7.72 |
| CC(O)CN1CCN(C(=O)CCOC(C)C)CC1 (stereo unspecified) | -3.86 |
| CCn1c(C2CCN(C(=O)c3ccc4cc[nH]c4c3)CC2)n[nH]c1=O | -18.5 |
| O=C(NCc1ccccc1)N1CCC(Oc2ncccc2Cl)CC1 | 17 |
| CN(C)c1cc(C(=O)Nc2cccnc2N2CCSCC2)ccn1 | -2.9 |

| Compound | cytotoxicity at 10 µM [%] |
| --- | --- |
| CCOC(=O)C1CSCCN1C(=O)c1ccc(-n2nc(C)cc2C)cc1 (stereo unspecified) | -4.92 |
| CC(=O)NCC(=O)N1CCc2nc(-c3ccccc3)nc(C)c2CC1 | -2.54 |
| CCN(C)C[C@@H]1CN(S(=O)(=O)c2ccc(OC)cc2)C[C@@H]1CO | 14.8 |
| CNC(=O)C(C)(C)N1CCC[C@H]1C(=O)NCC1CC1 | 2.05 |
| O=C(c1ccc(OCC2CC2)cc1)N1CCOCC1c1ncon1 (stereo unspecified) | 1.79 |
| O=C(NCC1CC1)c1cc(Cl)c2c(c1)OCCCO2 | 0.344 |
| Cn1ccc(NC(=O)CN2C[C@@H]3CC[C@H]2CN(Cc2ccccn2)C3)n1 | 0.936 |
| Cc1nc(NC2CCN(C(=O)C3CC3)CC2)c2cnn(C)c2n1 | -2.13 |
| COCCNC(=O)N1CCN(C(C)C(=O)NC2CCCC2)CC1 (stereo unspecified) | 1.16 |
| CCn1ccnc1CNc1nccc(-c2c(C)nn(C)c2C)n1 | -0.0793 |
| c1ccc(OC[C@@H]2CCC[C@@]23CNCCO3)nc1 | 9.93 |
| CC(CS(C)(=O)=O)NCc1cc(Cl)ccc1F (stereo unspecified) | -46.6 |
| COc1ccc(CN(C)C(=O)Cc2c(C)nn(C)c2C)cc1F | 17 |
| Cc1ccc(C(=O)N2CCCCC2c2[nH]ncc2S(C)(=O)=O)cn1 (stereo unspecified) | -6.72 |
| COc1ccc(C(=O)NCc2ccco2)nn1 | -2.14 |
| Cc1nccn1C1CCCN(C(=O)c2ccc3c(c2)CCC3)C1 (stereo unspecified) | -13.8 |
| COCCCn1ccc(NS(=O)(=O)c2cc(C)c(F)cc2F)n1 | 20.1 |
| CC(C)(C)n1ncc2c1CCCC2NCc1ccc2c(c1)OCCO2 (stereo unspecified) | 1.7 |
| FC(F)C(F)(F)COCc1ncnn1-c1ccc2c(c1)OCO2 | -2.82 |
| c1ccc(-c2nnc3ccc(N4CCC5(CCOC5)C4)nn23)cc1 (stereo unspecified) | 7.12 |
| CC(=O)NCCNc1nccc(CCC(F)(F)F)n1 | -146 |
| Cc1cnc(N2CCC3(CCN(CC4CC4)C3=O)CC2)nc1 | 6.17 |
| CCCC1CCCN(C(=O)Nc2ccnc(C(=O)N(C)C)c2)CC1 (stereo unspecified) | 9.58 |

| Compound | cytotoxicity at 10 µM [%] |
| --- | --- |
| Cc1cnc(CN2C[C@H]3CC(Oc4ccccc4)C[C@H]3C2)cn1 (stereo partly specified) | -24.3 |
| CCc1nccn1CCC(=O)N1C[C@@H]2CC[C@H]1CN(C(=O)N(C)C)C2 | -14.4 |
| CCCC(NC(=O)c1ccccn1)c1nnc2ccccn12 (stereo unspecified) | -6.54 |
| Cc1nonc1C(=O)N1CCc2c(ncn2CCc2ccccc2)C1 | -0.207 |
| O=C(CCc1ccsc1)N1CCC(N2CCNC2=O)CC1 | -0.546 |
| CCC(Nc1nccc(C2CCCC2)n1)c1ccncc1 (stereo unspecified) | -63.8 |
| Cc1cccc(C(CNC(=O)NCc2cc[nH]n2)N2CCOCC2)c1 (stereo unspecified) | -9.19 |
| O[C@]12CCNC[C@H]1CN(c1nccc3ccccc13)CC2 | 12.3 |
| Cc1ccc(CN2CC[C@@H]3[C@@H](CO[C@H]3CN3CCN(C)CC3)C2)cc1 | -2.74 |
| CCc1ccc(NC(=O)C(C)Nc2cccc3c2OCCO3)cc1 (stereo unspecified) | 0.788 |
| O=C(NCC(F)(F)F)c1nnn(-c2ccccc2)c1C(F)(F)F | 4.39 |
| Cc1ncc2c(c1CNC(=O)C1(C)CCCCO1)CCNC2 (stereo unspecified) | -27.9 |
| COc1ccc(CN2CCC=C(C(C)NC(C)=O)C2)cc1 (stereo unspecified) | -5.5 |
| Cc1ccc(-c2nc(CN3CCCC(Cn4cncn4)C3)cs2)o1 (stereo unspecified) | -22.2 |
| Cc1cnn(CC2CCCN2C(=O)c2csc(C(C)C)n2)c1 (stereo unspecified) | 4.89 |
| CCC(CNC1CCN(C(C)=O)CC1)Oc1ccccc1Cl (stereo unspecified) | -13.4 |
| CS(=O)(=O)N1C[C@H]2CC[C@@H](C1)N(CCC(=O)NCc1ccco1)C2 | -17.9 |
| CC(C)N[C@@H]1CO[C@H](CNC(=O)c2cccs2)[C@H]1O | -3.65 |
| O=C(NC1CC1)[C@H]1C[C@H]2OCC[C@H]2N(CC2CC2)C1 | 2.76 |
